The results in this text go back to ChEMBL document CHEMBL4340525, “Tumor-Targeted Delivery of 6-Diazo-5-oxo-l-norleucine (DON) Using Substituted Acetylated Lysine Prodrugs” (J Med Chem, 2019).

The structures appear in SMILES notation.

A short description of series [1]: Tmax in CES1-deficient C57BL/6 mouse plasma implanted with mouse EL4 cells at 3.2 mg/kg, sc administered as single dose by LC-MS/MS analysis. Format: ADME, organism-based. The gist of the method: (§1)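 Male and female C57BL/6 CES1-/- mice, 6–8 weeks old, carried flank EL4 tumours from SC injection of 1 × 10^6 cells in PBS. Dosing began at about 400 mm3 mean tumour volume. Each mouse got one SC dose of 3.2 mg/kg (1 mg/kg DON equivalent) in ethanol/Tween 80/saline 5:10:85. Plasma, jejunum and tumour were taken at set times, n = 3 per time point. Prodrug and dabsyl-derivatised DON were measured by LC-MS/MS. Noncompartmental analysis: Cmax and Tmax observed, AUClast by log-linear trapezoidal rule.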

Series [2] is described as follows: Stability in human plasma suspended with human P493B cells at 20 uM by LC-MS/MS analysis. The settings on record: TDE = time-dependent effect. Format: ADME. A digest of the protocol: (§2)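 Cells were grown in RPMI 1640 with 10% FBS, washed in DPBS and resuspended in human plasma at 10 million cells/mL. After 5 min preincubation at 37 °C, compound was added at 20 µM final for 1 h. The mix was centrifuged at 10 000g and the washed pellet and plasma were quantified separately. DON was read by LC-MS/MS after dabsyl chloride derivatisation, intact prodrug directly. Standard curves were made in naive cells or plasma.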

The nature of series [3]: Prodrug conversion in human P493B cells suspended in human plasma assessed as deacetylation by measuring (6a) (S)-2-{(S)-2-[(Adamantane-1-carbonyl)-amino]-6-amino-hexanoylamino}-6-diazo-5-oxo-hexanoic acid isopropyl ester formation measured after 1 hr by HRMS analysis. The class given is ADME, cell-based. A digest of the protocol: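 Metabolite identification: compound was incubated 1 h with 10 million P493B cells suspended in 1 mL human plasma. Cell pellets were collected and metabolites identified by HRMS.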

Series [4] can be described thus: Prodrug conversion in human P493B cells suspended in human plasma assessed as 6-diazo-5-oxo-L-norleucine formation at 20 uM measured after 1 hr by LC-MS/MS analysis. The class given is ADME, cell-based. A digest of the protocol: as §2
For another series, the target named is Procathepsin L (Homo sapiens, UniProt P07711). The series is described as follows: Stability of the compound assessed as recombinant human cathepsin L-mediated compound hydrolysis by measuring parent compound remaining at 1 uM measured after 3 hrs by UHPLC-MS analysis. Format: ADME. The gist of the method:
(§3)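 Compound at 1 µM was incubated at 37 °C with shaking in 50 mM MES pH 6 with 5 mM DTT. Recombinant human enzyme final levels: HDAC2 10 µg/mL, cathepsin B 1 µg/mL, cathepsin L 0.1 µg/mL, alone or cathepsins B+L combined. Aliquots were quenched in methanol with losartan at 0.25, 0.5, 1 and 3 h. Parent remaining by Q-TOF LC-MS.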

The nature of series [5]: Tmax in CES1-deficient C57BL/6 mouse plasma implanted with mouse EL4 cells assessed as 6-diazo-5-oxo-L-norleucine level at 3.2 mg/kg, sc administered as single dose by LC-MS/MS analysis. Format: ADME, organism-based. The settings on record: in vivo. The gist of the method:
as §1

Series [6] in a line: Stability of the compound in CES1-deficient C57BL/6 mouse plasma measured after 60 mins by UHPLC-MS analysis. The note with it: 1 h. Format: ADME, cell-free.
Series [7] can be described thus: AUC (0 to t) in CES1-deficient C57BL/6 mouse tumor implanted with mouse EL4 cells assessed as 6-diazo-5-oxo-L-norleucine level at 3.2 mg/kg, sc administered as single dose by LC-MS/MS analysis. The settings on record: in vivo. Format: ADME, organism-based, Neoplasm. The gist of the method: as §1
Series [8] is described as follows: Prodrug conversion in human DU4475 cells suspended in human plasma assessed as 6-diazo-5-oxo-L-norleucine formation at 20 uM measured after 1 hr by LC-MS/MS analysis. The settings on record: du-4475, 1 h. The class given is ADME, cell-based. The gist of the method:
as §2

Series [9] can be described thus: Tmax in CES1-deficient C57BL/6 mouse tumor implanted with mouse EL4 cells assessed as 6-diazo-5-oxo-L-norleucine level at 3.2 mg/kg, sc administered as single dose by LC-MS/MS analysis. The note with it: in vivo. The class given is ADME, organism-based, Neoplasm. The gist of the method:
as §1

Series [10] in a line: Ratio of AUC (0 to t) in tumor to plasma of CES1-deficient C57BL/6 mouse implanted with mouse EL4 cells assessed as 6-diazo-5-oxo-L-norleucine level at 3.2 mg/kg, sc administered as single dose by LC-MS/MS analysis. The class given is ADME, organism-based. The note with it: tumour. A digest of the protocol: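 Tissue-to-tissue ratios of DON AUClast came from noncompartmental analysis. EL4-bearing CES1-/- C57BL/6 mice received one SC dose of 3.2 mg/kg (1 mg/kg DON equivalent) in ethanol/Tween 80/saline 5:10:85. Tumour, jejunum and plasma were sampled over time, n = 3 mice per time point. DON was read by LC-MS/MS after dabsyl chloride derivatisation.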

Series [11] can be described thus: Stability of the compound in wild-type C57BL/6 mouse plasma assessed as de-esterification of carboxyl ester measured after 60 mins by HRMS analysis. Format: ADME, cell-free. The settings on record: 1 h.
The nature of series [12]: Stability in swine jejunum assessed as parent compound remaining at 20 uM measured after 1 hr by LC-MS/MS analysis. The settings on record: pig. The class given is ADME, tissue-based, Sus scrofa. A digest of the protocol:
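Washed swine jejunum was diluted 10-fold in 0.1 M potassium phosphate buffer and probe-sonicated. Prodrug was spiked at 20 µM final and incubated 1 h at 37 °C with orbital shaking. Triplicate quench in acetonitrile with losartan internal standard. Percent parent remaining by LC-MS/MS peak-area ratio.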

Series [13] can be described thus: Stability of the compound in wild-type C57BL/6 mouse plasma measured after 60 mins by UHPLC-MS analysis. The class given is ADME, cell-free. The note with it: 1 h.
The nature of series [14]: Tmax in CES1-deficient C57BL/6 mouse jejunum implanted with mouse EL4 cells assessed as 6-diazo-5-oxo-L-norleucine level at 3.2 mg/kg, sc administered as single dose by LC-MS/MS analysis. Format: ADME, organism-based. The note with it: in vivo. A digest of the protocol: as §1
Series [15] can be described thus: Stability in mouse plasma assessed as parent compound remaining at 20 uM measured after 1 hr by LC-MS/MS analysis.
The nature of series [16]: Prodrug conversion in human plasma suspended with human H69 cells assessed as 6-diazo-5-oxo-L-norleucine formation at 20 uM measured after 1 hr by LC-MS/MS analysis. Format: ADME, cell-free. A digest of the protocol:
as §2

The nature of series [17]: Drug level in mouse EL4 cells implanted in CES1-deficient C57BL/6 mouse assessed as tumor cell to plasma ratio at 3.2 mg/kg, sc administered as single dose measured after 1 hr by LC-MS/MS analysis. The class given is ADME, organism-based.
Series [18] is described as follows: Ratio of 6-diazo-5-oxo-L-norleucine EC50 to test compound EC50 for human P493B cells. The class given is functional.
Series [19] can be described thus: Prodrug conversion in human plasma suspended with human DU4475 cells assessed as 6-diazo-5-oxo-L-norleucine formation at 20 uM measured after 1 hr by LC-MS/MS analysis. The class given is ADME, cell-free. The gist of the method:
as §2

Series [20] in a line: Cmax in CES1-deficient C57BL/6 mouse tumor implanted with mouse EL4 cells assessed as 6-diazo-5-oxo-L-norleucine level at 3.2 mg/kg, sc administered as single dose by LC-MS/MS analysis. The settings on record: in vivo. Also on record: dose 3.2 mg/kg, route subcutaneous. Format: ADME, organism-based, Neoplasm. The gist of the method: as §1
Series [21] is described as follows: Stability in swine plasma assessed as parent compound remaining at 20 uM measured after 1 hr by LC-MS/MS analysis. The settings on record: Sus scrofa, pig.
In a further series the target is Cathepsin B (Homo sapiens, UniProt P07858). The series is described as follows: Stability of the compound assessed as recombinant human cathepsin B-mediated compound hydrolysis by measuring parent compound remaining at 1 uM measured after 3 hrs by UHPLC-MS analysis. The class given is ADME. A digest of the protocol:
as §3

Sequence of Procathepsin L (P07711 whole entry): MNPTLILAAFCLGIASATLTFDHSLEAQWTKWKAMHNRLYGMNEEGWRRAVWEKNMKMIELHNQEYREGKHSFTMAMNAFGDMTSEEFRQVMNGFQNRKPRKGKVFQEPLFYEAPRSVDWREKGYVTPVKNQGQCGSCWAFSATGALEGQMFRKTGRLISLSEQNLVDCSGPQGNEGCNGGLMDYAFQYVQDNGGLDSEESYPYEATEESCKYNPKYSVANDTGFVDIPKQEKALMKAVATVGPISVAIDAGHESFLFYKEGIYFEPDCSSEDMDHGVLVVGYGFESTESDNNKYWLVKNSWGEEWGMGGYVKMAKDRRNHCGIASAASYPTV

A word on the Tmax: it is the time from dosing to the highest level. Usually Kp stands for tissue or fluid exposure divided by exposure in the circulation. As to `CC(=O)NCCCC[C@H](NC(=O)C12CC3CC(CC(C3)C1)C2)C(=O)N[C@@H](CCC(=O)C=[N+]=[N-])C(=O)OC(C)C`, the Tmax in series [1] was found to be 15 min; in series [5], 30 min; in series [9], 60 min; in series [14] it was 30 min. In addition, the Stability entry in series [2] was “Tde”; on Procathepsin L, 36%; in series [6] it was “Stable”; in [11] it was “Unstable”; in series [12], more than 50%; in series [13], “Unstable”. The Stability in series [15] is 0%; in [21], 108%; on Cathepsin B, 64%. Also, the Drug metabolism entry in [3] is “Metabolite_Detected”; in series [4], 8.81 µM; in series [8] it was 11.8 µM; in series [16] it was 0.25 to 0.5 µM; in series [19], 0.25 to 0.5 µM. The AUCt in series [7] stood at 5.07 nmol·h/g. In addition, the “Ratio AUC” value in series [10] is listed as 5. Further, the Kp at 1 h in [17] came out at 16. Also, the “Ratio EC50” value in [18] is on record as 2. Besides, the Cmax in [20] turned out to be 1.55 nmol/g.
